Results on 1 compound are retold here after ChEMBL document CHEMBL5678799 (Biochem J, 2009).

The target of series [1] is Ephrin type-B receptor 3 (Homo sapiens) (UniProt P54753). Nature of the series: Inhibition of recombinant human N-terminal His6-tagged EPHB3 (561 to 998 residues) expressed in Escherichia coli assessed as remaining activity at 10 uM using Poly(Glu, Tyr) as substrate incubated for 30 mins in presence of [gamma-33P]ATP by filter binding method relative to control. The method in brief: (§1)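 Panel assays were run for 30 min at 21 °C, within the linear range for time and enzyme. […] Results are percent activity remaining relative to compound-free control, averaged from triplicate ± S.D.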

For series [2], the target named is Ribosomal protein S6 kinase alpha-1 (Homo sapiens) (UniProt Q15418). Nature of the series: Inhibition of recombinant human N-terminal His6-tagged RSK1 (1 to 735 residues) expressed in baculovirus infected Sf21 cells assessed as remaining activity at 10 uM using KKLNRTLSVA as substrate incubated for 30 mins in presence of [gamma-33P]ATP by filter binding assay relative to control.

Series [3] addresses Inhibitor of nuclear factor kappa-B kinase subunit beta (Homo sapiens) (UniProt O14920). Nature of the series: Inhibition of recombinant human N-terminal His6-tagged IKKbeta (1 to 736 residues) expressed in baculovirus infected Sf21 cells assessed as remaining activity at 1 uM using LDDRHDSGLDSMKDEEY as substrate incubated for 30 mins in presence of [gamma-33P]ATP by filter binding method relative to control. The method in brief:
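Profiling-centre panel assay performed robotically at 21 °C for 30 min, linear with time and enzyme. […] Values are percent of compound-free control activity, the mean of triplicates ± S.D.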

For series [4], the target named is Mitogen-activated protein kinase; ERK1/ERK2 (Homo sapiens) (UniProt P27361+P28482). Kind of series: Inhibition of ERK1/2 in serum starved/PMA-stimulated HEK293 cells assessed as reduction in ERK1/2 phosphorylation at T202/Y204 residues at 1 uM incubated for 30 mins by immunoblot analysis. The format is cell-based. (In western blotting, separated proteins are transferred to a membrane and probed.)

For series [5], the target named is Mitogen-activated protein kinase 14 (Homo sapiens) (UniProt Q16539). Nature of the series: Inhibition of recombinant human N-terminal GST-tagged P38alpha (1 to 360 residues) expressed in Escherichia coli assessed as remaining activity at 1 uM using MBP as substrate incubated for 30 mins in presence of [gamma-33P]ATP by filter binding method relative to control. Put shortly:
(§2)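 Incubation was 30 min at room temperature (21 °C) under conditions linear with time and enzyme amount. Activity is reported as percent of control lacking compound, triplicate mean ± S.D.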

For series [6], the target named is Serine/threonine-protein kinase PAK 4 (Homo sapiens) (UniProt O96013). Nature of the series: Inhibition of recombinant human N-terminal GST-tagged PAK4 (2 to 519 residues) expressed in Escherichia coli assessed as remaining activity at 1 uM using RRRLSFAEPG as substrate incubated for 30 mins in presence of [gamma-33P]ATP by filter binding method relative to control. Put shortly:
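Radiometric kinase panel run robotically at room temperature (21 °C) for 30 min, linear in time and enzyme. […] Activity is expressed as percent of control without compound, from triplicate determinations ± S.D.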

For series [7], the target named is T1, mTORC2 (Homo sapiens) (UniProt P42345+Q6R327+Q9BVC4+Q9BPZ7). The conditions noted are these: HEK293, dose 30-1000 nM, time 30.0 min.
Series [8] concerns the target Inhibitor of nuclear factor kappa-B kinase subunit epsilon (Homo sapiens) (UniProt Q14164). Nature of the series: Inhibition of recombinant human N-terminal GST-tagged IKKepsilon (1 to 716 residues) expressed in baculovirus infected Sf21 cells assessed as remaining activity at 10 uM using MBP as substrate incubated for 30 mins in presence of [gamma-33P]ATP by filter binding method relative to control. Put shortly: as §2

For series [9], the target named is Mitogen-activated protein kinase 3 (Homo sapiens) (UniProt P27361). Nature of the series: Inhibition of recombinant human N-terminal GST-tagged ERK1 (2 to 379 residues) expressed in Escherichia coli assessed as remaining activity at 1 uM using MBP as substrate incubated for 30 mins in presence of [gamma-33P]ATP by filter binding method relative to control. Put shortly:
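Kinase panel run robotically at 21 °C for 30 min, linear in time and enzyme. […] Compound tested at 1 or 10 µM. Activity given as percentage of incubations without compound, mean of triplicates ± S.D.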

The target in series [10] is CDK2/Cyclin A2 (Homo sapiens) (UniProt P24941+P20248). Nature of the series: Inhibition of recombinant human N-terminal GST-tagged CDK2 (2 to 298 residues)/N-terminal GST-tagged Cyclin A2 (171 to 432 residues) expressed in Escherichia coli assessed as remaining activity at 1 uM using YSPTSPSYSPTSPSYSPTSPKKK as substrate incubated for 30 mins in presence of [gamma-33P]ATP by filter binding method relative to control. The method in brief:
(§3)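 Incubations ran robotically for 30 min at room temperature (21 °C) under linear conditions. Results are percent activity remaining versus controls without compound, as the mean of triplicates ± S.D.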

The target of series [11] is Phosphatidylinositol 3-kinase catalytic subunit type 3 (Homo sapiens) (UniProt Q8NEB9). Kind of series: Inhibition of VPS34 (unknown origin) assessed as remaining activity at 10 uM using phosphatidylinositol as substrate incubated for 60 mins in presence of ATP relative to control.
For series [12], the target named is SRSF protein kinase 1 (Homo sapiens) (UniProt Q96SB4). Nature of the series: Inhibition of recombinant human N-terminal GST-tagged SRPK1 (2 to 654 residues) expressed in Escherichia coli assessed as remaining activity at 10 uM using RSRSRSRSRSRSRSR as substrate incubated for 30 mins in presence of [gamma-33P]ATP by filter binding assay relative to control. Put shortly:
as §2

In series [13] the target is Serine/threonine-protein kinase pim-1 (Homo sapiens) (UniProt P11309). Kind of series: Inhibition of recombinant human N-terminal His6-tagged PIM1 (2 to 313 residues) expressed in baculovirus infected Sf21 cells assessed as remaining activity at 10 uM using RSRHSSYPAGT as substrate incubated for 30 mins in presence of [gamma-33P]ATP by filter binding method relative to control. The method in brief: as §3

For series [14], the target named is T1, mTORC2 (Homo sapiens). The conditions noted are these: HEK293, dose 30-1000 nM, time 30.0 min. This is another data set of the same source.
Series [15] relates to MEF. Kind of series: Growth inhibition of MEF cells assessed reduction in cell viability at 3 uM incubated for 1 to 3 days by crystal violet staining based assay. It counts as toxicity. The conditions noted are these: mouse, time 1-3 day. The method in brief: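 MEFs seeded at 20000 cells per 1.91 cm2 well, grown overnight in 10% foetal bovine serum, then cultured 1, 2 or 3 days with 3 μM inhibitor, 100 nM rapamycin or DMSO. Medium changed every 24 h with freshly dissolved inhibitors. Cells fixed in 4% paraformaldehyde, stained with 0.1% Crystal Violet, dye extracted in 10% acetic acid, A590 read. Quadruplicate wells, expressed as % of DMSO control.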

The target of series [16] is Serine/threonine-protein kinase PAK 5 (Homo sapiens) (UniProt Q9P286). Kind of series: Inhibition of recombinant human N-terminal GST-tagged PAK5 (2 to 719 residues) expressed in Escherichia coli assessed as remaining activity at 1 uM using RRRLSFAEPG as substrate incubated for 30 mins in presence of [gamma-33P]ATP by filter binding method relative to control. The method in brief: as §1

Active and inactive are the calls of the source. The calls are words filed in the database; no cut-off is given here.

As to `COc1ccc(-c2ccc3c(N4CCOCC4)nc(N4C[C@@H](C)O[C@@H](C)C4)nc3n2)cc1CO` [Ku-0063794], the Activity came out at 78% in series [1]; 86% in series [2]; 104% in [3]; 101% in series [5]; 110% in series [6]; 100% in series [8]. The Activity in [9] was 102%; in series [10], 89%; in series [11], 93%; in [12], 94%; in series [13], 98%; in series [16] it was 101%. Further, the inhibition result in [4] was “inactive”. Also, the inhibition entry in [7] and in series [14] was “Dose-Dependent Effect” in each case. In addition, the “growth inhibition (GI)” value in series [15] was “Toxic”.
